Laboratory results taken from ChEMBL document CHEMBL5030522, “A Convenient Chemoenzymatic Preparation of Chimeric Macrocyclic Peptide Antibiotics with Potent Activity against Gram-Negative Pathogens” (2021).
Values after ≈ are worked out from the molar mass of the structure shown. Numbered stars: 1 amine (or outer) side, 2 acyl side, 3 side chain; on linkers, the order of the positions; unused ones are H or OH. Bridge positions count the residues as written; N and C are the ends. Square brackets hold non-standard residues; d marks the D form. Peptide text beside a SMILES is read from it. I, II: the chains in the order shown. X3 = NC(=O)[C@H](Cc1cn(CCCCC(=O)[*:2])nn1)N[*:1]; X2 = NC(=O)[C@H](Cc1cn(CC(=O)[*:2])nn1)N[*:1]; Tle = CC(C)(C)[C@H](N)C(=O)O; dDab = NCC[C@@H](N)C(=O)O; hSer = N[C@@H](CCO)C(=O)O; Dab = NCC[C@H](N)C(=O)O

Tests used:
Type in all cases: functional
Pseudomonas aeruginosa [1] = assay: Antibacterial activity against Pseudomonas aeruginosa M-120 assessed as inhibition of bacterial growth after 16 hrs by broth microdilution method
How it was run: (§1)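 MIC per CLSI broth microdilution. Strains streaked from glycerol stocks on blood agar, 16 h at 37 °C. Single colonies inoculated into cation-adjusted Mueller-Hinton broth (10 mg L–1 Mg2+, 25 mg L–1 Ca2+). Peptides serially diluted in this broth with 0.002% (v/v) final polysorbate-80 in polypropylene plates. Inoculum 5 × 10^5 CFU mL–1. Plates sealed, 16 h at 37 °C, growth scored visually. MIC in μg/mL, triplicates on two separate days.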

Escherichia coli [2] = assay: Antibacterial activity against Escherichia coli producing MCR3 assessed as inhibition of bacterial growth after 16 hrs by broth microdilution method; how it was run: as §1
Escherichia coli [3] = assay: Antibacterial activity against Escherichia coli producing MCR2 assessed as inhibition of bacterial growth after 16 hrs by broth microdilution method; how it was run: as §1
Acinetobacter baumannii [4] = assay: Antibacterial activity against Acinetobacter baumannii ATCC 9955 assessed as inhibition of bacterial growth after 16 hrs by broth microdilution method; how it was run: as §1
Pseudomonas aeruginosa [5] = assay: Antibacterial activity against Pseudomonas aeruginosa ATCC 27853 assessed as inhibition of bacterial growth after 16 hrs by broth microdilution method; how it was run: as §1
Acinetobacter baumannii [6] = assay: Antibacterial activity against Acinetobacter baumannii NRZ 00687 producing NDM2 assessed as inhibition of bacterial growth after 16 hrs by broth microdilution method; how it was run: as §1
Klebsiella pneumoniae [7] = assay: Antibacterial activity against Klebsiella pneumoniae ATCC 11228 assessed as inhibition of bacterial growth after 16 hrs by broth microdilution method; how it was run: as §1
Acinetobacter baumannii [8] = assay: Antibacterial activity against multidrug-resistant Acinetobacter baumannii assessed as inhibition of bacterial growth after 16 hrs by broth microdilution method
How it was run: (§2)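 CLSI broth microdilution. Strains grown from glycerol stocks on blood agar 16 h at 37 °C; colonies used to inoculate CAMHB containing 10 mg L–1 Mg2+ and 25 mg L–1 Ca2+. Peptides dissolved in CAMHB with 0.002% (v/v) final polysorbate-80, serially diluted in polypropylene plates; inoculum 5 × 10^5 CFU mL–1. Sealed, 16 h at 37 °C, growth scored visually. MIC in μg/mL; three or more measurements on multiple days.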

Pseudomonas aeruginosa [9] = assay: Antibacterial activity against Pseudomonas aeruginosa NRZ 08418 producing NDM1 assessed as inhibition of bacterial growth after 16 hrs by broth microdilution method; how it was run: as §1
Pseudomonas aeruginosa [10] = assay: Antibacterial activity against Pseudomonas aeruginosa producing NDM1 assessed as inhibition of bacterial growth after 16 hrs by broth microdilution method; how it was run: as §2
Staphylococcus aureus = assay: Antibacterial activity against methicillin resistant Staphylococcus aureus USA300 by measuring MIC after 16 hrs by broth microdilution method; how it was run: as §2
Klebsiella pneumoniae [11] = assay: Antibacterial activity against Klebsiella pneumoniae producing NDM1 assessed as inhibition of bacterial growth after 16 hrs by broth microdilution method; how it was run: as §1
Acinetobacter baumannii [12] = assay: Antibacterial activity against Acinetobacter baumannii ATCC 17978 assessed as inhibition of bacterial growth after 16 hrs by broth microdilution method; how it was run: as §1
Escherichia coli [13] = assay: Antibacterial activity against Escherichia coli producing MCR1 assessed as inhibition of bacterial growth after 16 hrs by broth microdilution method; how it was run: as §1
Escherichia coli [14] = assay: Antibacterial activity against Escherichia coli ATCC 35218 assessed as inhibition of bacterial growth after 16 hrs by broth microdilution method; how it was run: as §1
Escherichia coli [15] = assay: Antibacterial activity against Escherichia coli producing NDM1 assessed as inhibition of bacterial growth after 16 hrs by broth microdilution method; how it was run: as §2

Compound | MIC (Pseudomonas aeruginosa [1]) [mg/L] | MIC (Escherichia coli [2]) [mg/L] | MIC (Escherichia coli [3]) [mg/L] | MIC (Acinetobacter baumannii [4]) [mg/L] | MIC (Pseudomonas aeruginosa [5]) [mg/L] | MIC (Acinetobacter baumannii [6]) [mg/L] | MIC (Klebsiella pneumoniae [7]) [mg/L] | MIC (Acinetobacter baumannii [8]) [mg/L] | MIC (Pseudomonas aeruginosa [9]) [mg/L] | MIC (Pseudomonas aeruginosa [10]) [mg/L] | MIC (Staphylococcus aureus) [mg/L] | MIC (Klebsiella pneumoniae [11]) [mg/L] | MIC (Acinetobacter baumannii [12]) [mg/L] | MIC (Escherichia coli [13]) [mg/L] | MIC (Escherichia coli [14]) [mg/L] | MIC (Escherichia coli [15]) [mg/L]
CC(C)C[C@@H]1NC(=O)[C@@H](CC(C)C)NC(=O)[C@H](CCN)NC(=O)[C@@H](NC(=O)Cn2cc(C[C@H](NC(=O)CC[C@@H]3NC(=O)[C@H](CCN)NC(=O)[C@H](Cc4ccc(O)cc4)NC(=O)[C@H]([C@@H](C)O)NC(=O)[C@H](C(C)C)NC(=O)[C@@H]4CCCN4C(=O)[C@@H](C)NC(=O)[C@H](CO)NC(=O)[C@H](C)NC(=O)[C@H](C(C)(C)C)NC(=O)[C@H](CCO)NC(=O)[C@H](Cc4c[nH]c5ccccc45)NC(=O)[C@H](CCO)NC(=O)[C@@H](CCN)NC3=O)C(N)=O)nn2)CCNC(=O)[C@H]([C@@H](C)O)NC(=O)[C@H](CCN)NC(=O)[C@H](CCN)NC1=O (I: cyclo([dDab][hSer]W[hSer][Tle]AS[dA]PVTY[Dab]E) / II: [Dab][Dab][dL]L[Dab][Dab]T; linker I:14-II:N via X2; lactam II:1-II:C) | 64 (≈ 26.4 µM) | 64 (≈ 26.4 µM) | 32 (≈ 13.2 µM) | 64 (≈ 26.4 µM) | 64 (≈ 26.4 µM) | 64 (≈ 26.4 µM) | 16 (≈ 6.6 µM) | 32 (≈ 13.2 µM) | 64 (≈ 26.4 µM) | 32 (≈ 13.2 µM) | > 64 | – | – | – | – | –
CC(C)C[C@@H]1NC(=O)[C@@H](CC(C)C)NC(=O)[C@H](CCN)NC(=O)[C@@H](NC(=O)[C@H](CCN)NC(=O)[C@@H](NC(=O)CCCCn2cc(C[C@H](NC(=O)CC[C@@H]3NC(=O)[C@H](CCN)NC(=O)[C@H](Cc4ccc(O)cc4)NC(=O)[C@H]([C@@H](C)O)NC(=O)[C@H](C(C)C)NC(=O)[C@@H]4CCCN4C(=O)[C@@H](C)NC(=O)[C@H](CO)NC(=O)[C@H](C)NC(=O)[C@H](C(C)(C)C)NC(=O)[C@H](CCO)NC(=O)[C@H](Cc4c[nH]c5ccccc45)NC(=O)[C@H](CCO)NC(=O)[C@@H](CCN)NC3=O)C(N)=O)nn2)[C@@H](C)O)CCNC(=O)[C@H]([C@@H](C)O)NC(=O)[C@H](CCN)NC(=O)[C@H](CCN)NC1=O (I: cyclo([dDab][hSer]W[hSer][Tle]AS[dA]PVTY[Dab]E) / II: T[Dab][Dab][Dab][dL]L[Dab][Dab]T; linker I:14-II:N via X3; lactam II:3-II:C) | – | – | 4 (≈ 1.5 µM) | 2 (≈ 0.749 µM) | – | – | 2 (≈ 0.749 µM) | 2 (≈ 0.749 µM) | 4 (≈ 1.5 µM) | 2 (≈ 0.749 µM) | > 64 | 4 (≈ 1.5 µM) | 1 (≈ 0.375 µM) | 4 (≈ 1.5 µM) | 1 (≈ 0.375 µM) | –
CC[C@H](C)CCCCC(=O)N[C@@H](CCN)C(=O)N[C@H](C(=O)N[C@@H](CCN)C(=O)N[C@H]1CCNC(=O)[C@H]([C@@H](C)O)NC(=O)[C@H](CCN)NC(=O)[C@H](CCN)NC(=O)[C@H](CC(C)C)NC(=O)[C@@H](CC(C)C)NC(=O)[C@H](CCN)NC1=O)[C@@H](C)O | 0.8 (≈ 0.684 µM) | 3.2 (≈ 2.74 µM) | > 6.4 | 0.4 (≈ 0.342 µM) | 1.6 (≈ 1.37 µM) | 0.2 (≈ 0.171 µM) | 0.1 (≈ 0.0855 µM) | 0.4 (≈ 0.342 µM) | 0.8 (≈ 0.684 µM) | 0.4 (≈ 0.342 µM) | > 6.4 | 1.6 (≈ 1.37 µM) | 0.4 (≈ 0.342 µM) | 3.2 (≈ 2.74 µM) | 0.1 (≈ 0.0855 µM) | 0.1 (≈ 0.0855 µM)
CC(C)C[C@@H]1NC(=O)[C@@H](CC(C)C)NC(=O)[C@H](CCN)NC(=O)[C@@H](NC(=O)[C@H](CCN)NC(=O)[C@@H](NC(=O)Cn2cc(C[C@H](NC(=O)CC[C@@H]3NC(=O)[C@H](CCN)NC(=O)[C@H](Cc4ccc(O)cc4)NC(=O)[C@H]([C@@H](C)O)NC(=O)[C@H](C(C)C)NC(=O)[C@@H]4CCCN4C(=O)[C@@H](C)NC(=O)[C@H](CO)NC(=O)[C@H](C)NC(=O)[C@H](C(C)(C)C)NC(=O)[C@H](CCO)NC(=O)[C@H](Cc4c[nH]c5ccccc45)NC(=O)[C@H](CCO)NC(=O)[C@@H](CCN)NC3=O)C(N)=O)nn2)[C@@H](C)O)CCNC(=O)[C@H]([C@@H](C)O)NC(=O)[C@H](CCN)NC(=O)[C@H](CCN)NC1=O (I: cyclo([dDab][hSer]W[hSer][Tle]AS[dA]PVTY[Dab]E) / II: T[Dab][Dab][Dab][dL]L[Dab][Dab]T; linker I:14-II:N via X2; lactam II:3-II:C) | 4 (≈ 1.52 µM) | – | 2 (≈ 0.761 µM) | 2 (≈ 0.761 µM) | 1 (≈ 0.381 µM) | 0.5 (≈ 0.19 µM) | – | 1 (≈ 0.381 µM) | – | 2 (≈ 0.761 µM) | > 6.4 | 2 (≈ 0.761 µM) | – | 2 (≈ 0.761 µM) | 0.5 (≈ 0.19 µM) | –
